Experimental data: ChEMBL document CHEMBL3739259, “Defining Key Structural Determinants for the Pro-osteogenic Activity of Flavonoids” (J Nat Prod, 2015)
Active and inactive are the calls of the source. The rule behind the calls is not given here.

Key:
MSC [1] = test: (§1) Induction of osteogenic differentiation in human MSC assessed as increase in ALP activity at 1 uM using p-NPP as substrate after 9 days by colorimetric method relative to control; type: functional
How it was run: (§2)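 ALP read on day 9 in passage-3 bone-marrow hMSCs cultured at high density in Os.D medium. Compound (1, 5 or 10 μM, 0.1% v/v DMSO final) was re-applied on days 0, 3 and 6. Colorimetric p-nitrophenyl phosphate method, normalised to time and cell number (pNP/min/20,000 cells). Expressed as % of untreated control; three independent triplicate experiments; one-way ANOVA versus vehicle.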

[2] = Decrease in ALP activity in human MSC using p-NPP as substrate at 5 uM after 9 days by colorimetric method relative to control; type: functional; parameters: Activity: scale not given: the % may be the effect or the level left; how it was run: as §2
[3] = Decrease in ALP activity in human MSC using p-NPP as substrate at 10 uM after 9 days by colorimetric method relative to control; type: functional; parameters: Activity: scale not given: the % may be the effect or the level left
How it was run: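 Passage-3 bone-marrow hMSCs from healthy donors, cultured at high density in osteogenic (Os.D) medium; compound given at days 0, 3 and 6 with media change every 3 days, final 0.1% (v/v) DMSO; vehicle, 50 nM calcitriol and untreated controls. Day-9 ALP by para-nitrophenyl phosphate colorimetry, normalised to time and cell number (methylene blue); % of untreated control, 3 independent triplicate experiments ± SEM.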

[4] = Cytotoxicity against human MSC assessed as cell viability at 1 uM measured on day 1 by alamar blue assay (reference value: […] +/- 1%); details: MSC cells, read-out: Activity
[5] = Cytotoxicity against human MSC assessed as cell viability at 5 uM after 24 hrs measured on day 1 by alamar blue assay (reference value: […] +/- 1%); details: MSC cells, read-out: Activity
[6] = Cytotoxicity against human MSC assessed as cell viability at 10 uM after 24 hrs measured on day 1 by alamar blue assay (reference value: […] +/- 1%); details: MSC cells, read-out: Activity
[7] = Cytotoxicity against human MSC assessed as cell viability at 1 uM treated for 3 days measured on day 4 by alamar blue assay (reference value: 100 +/- 1%); details: MSC cells, read-out: Activity
[8] = Cytotoxicity against human MSC assessed as cell viability at 5 uM treated for 3 days measured on day 4 by alamar blue assay (reference value: 100 +/- 1%); details: MSC cells, read-out: Activity
[9] = Cytotoxicity against human MSC assessed as cell viability at 10 uM treated for 3 days measured on day 4 by alamar blue assay (reference value: 100 +/- 1%); details: MSC cells, read-out: Activity
[10] = Cytotoxicity against human MSC assessed as cell viability at 1 uM treated for 6 days measured on day 7 by alamar blue assay (reference value: 98%); details: MSC cells, read-out: Activity
[11] = Cytotoxicity against human MSC assessed as cell viability at 5 uM treated for 6 days measured on day 7 by alamar blue assay (reference value: 98%); details: MSC cells, read-out: Activity
[12] = Cytotoxicity against human MSC assessed as cell viability at 10 uM treated for 6 days measured on day 7 by alamar blue assay (reference value: 98%); details: MSC cells, read-out: Activity
[13] = Cytotoxicity against human MSC assessed as decrease in cell number at 10 uM after 9 days by methylene blue staining based microscopy relative to control; details: 216 h
How it was run: (§3)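 Passage-3 bone-marrow hMSCs, high density in Os.D medium, dosed with 1, 5 or 10 μM compound (0.1% v/v DMSO final) on days 0, 3 and 6 with medium changes. Cell number measured on day 9 by methylene blue proliferation assay. Expressed as % of untreated control; three independent triplicate experiments, mean ± SEM, one-way ANOVA versus vehicle.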

[14] = Cytotoxicity against human MSC assessed as decrease in cell number at 5 uM after 9 days by methylene blue staining based microscopy relative to control; details: 216 h; how it was run: as §3
[15] = (§4) Induction of osteogenic differentiation in human MSC assessed as increase in ALP activity at 5 uM using p-NPP as substrate after 9 days by colorimetric method relative to control; type: functional; how it was run: as §2
[16] = Induction of osteogenic differentiation in human MSC assessed as increase in ALP activity at 10 uM using p-NPP as substrate after 9 days by colorimetric method relative to control; type: functional; how it was run: as §2
[17] = Cytotoxicity against human MSC assessed as decrease in cell number at 1 to 10 uM after 9 days by methylene blue staining based microscopy relative to control; details: 216 h; how it was run: as §3
MSC [18] = test: Induction of osteogenic differentiation in human MSC assessed as increase in ALP activity using p-NPP as substrate after 9 days by colorimetric method; type: functional; how it was run: as §2
[19] = Cytotoxicity against human MSC assessed as cell viability at 1 uM measured on day 1 by alamar blue assay (reference value: 97 to 101%); details: MSC cells, read-out: Activity
[20] = Cytotoxicity against human MSC assessed as cell viability at 5 uM measured on day 1 by alamar blue assay (reference value: 97 to 101%); details: MSC cells, read-out: Activity
[21] = Cytotoxicity against human MSC assessed as cell viability at 10 uM measured on day 1 by alamar blue assay (reference value: 97 to 101%); details: MSC cells, read-out: Activity
[22] = Cytotoxicity against human MSC assessed as cell viability at 1 uM treated for 3 days measured on day 4 by alamar blue assay (reference value: 97 to 100%); details: MSC cells, read-out: Activity
[23] = Cytotoxicity against human MSC assessed as cell viability at 5 uM treated for 3 days measured on day 4 by alamar blue assay (reference value: 97 to 100%); details: MSC cells, read-out: Activity
[24] = Cytotoxicity against human MSC assessed as cell viability at 10 uM treated for 3 days measured on day 4 by alamar blue assay (reference value: 97 to 100%); details: MSC cells, read-out: Activity
[25] = Cytotoxicity against human MSC assessed as cell viability at 1 uM treated for 6 days measured on day 7 by alamar blue assay (reference value: 96 to 101%); details: MSC cells, read-out: Activity
[26] = Cytotoxicity against human MSC assessed as cell viability at 5 uM treated for 6 days measured on day 7 by alamar blue assay (reference value: 96 to 101%); details: MSC cells, read-out: Activity
[27] = Cytotoxicity against human MSC assessed as cell viability at 10 uM treated for 6 days measured on day 7 by alamar blue assay (reference value: 96 to 101%); details: MSC cells, read-out: Activity
[28] = Cytotoxicity against human MSC assessed as […] in cell number at 1 to 10 uM after 9 days by methylene blue staining based microscopy relative to control; details: 216 h; how it was run: as §3
[29] = as §1; type: functional; how it was run: as §2
[30] = Induction of matrix mineralization in human MSC assessed as increase in calcium deposition across cell monolayer at 10 uM after 20 days by Alizarin red S staining based microscopy relative to control; type: functional
MSC [31] = test: as §4; type: functional; how it was run: as §2

Structure (SMILES) | Activity (MSC [1]) | viability at 1 day, 1 µM [4] [%] | viability at 24 h, 5 µM [5] [%] | viability at 24 h, 10 µM [6] [%] | viability at 72 h, 1 µM [7] [%] | viability at 72 h, 5 µM [8] [%] | viability at 72 h, 10 µM [9] [%] | viability at 144 h, 1 µM [10] [%] | viability at 144 h, 5 µM [11] [%] | viability at 144 h, 10 µM [12] [%] | Activity [15] [%] | viability at 1 day, 1 µM [19] [%] | viability at 1 day, 5 µM [20] [%] | viability at 1 day, 10 µM [21] [%] | viability at 72 h, 1 µM [22] [%] | viability at 72 h, 5 µM [23] [%] | viability at 72 h, 10 µM [24] [%] | viability at 144 h, 1 µM [25] [%] | viability at 144 h, 5 µM [26] [%] | viability at 144 h, 10 µM [27] [%] | other results
O=c1cc(-c2cc(O)c(O)c(O)c2)oc2cc(O)cc(O)c12 [TRICETIN] | inactive | 108 | 106 | 104 | 99 | 95 | 95 | 97 | 94 | 94 |  |  |  |  |  |  |  |  |  |  | Activity [2]: 99%; Activity [3]: 79%; fold change (FC) [13]: 0.47; fold change (FC) [14]: 0.68
O=C1C[C@@H](c2ccccc2)Oc2cc(O)cc(O)c21 [PINOCEMBRIN] | inactive | 109 | 110 | 111 | 94 | 95 | 96 | 96 | 97 | 98 | 107 |  |  |  |  |  |  |  |  |  | Activity [16]: 121%; Activity [17]: Non-toxic
O=c1c(O)c(-c2ccc(O)cc2)oc2cc(O)cc(O)c12 [KAEMPFEROL] | inactive |  |  |  |  |  |  |  |  |  | 237 | 96 | 104 | 104 | 97 | 98 | 98 | 100 | 100 | 97 | fold change (FC) [15]: 1.52; Activity [16]: 268%; fold change (FC) [16]: 1.32; Activity (MSC [18]): Dose-dependent effect; Activity [28]: Toxic
COc1ccc(-c2oc3cc(O)cc(O)c3c(=O)c2O)cc1 [KAEMPFERIDE] |  | 112 | 112 | 111 | 95 | 95 | 95 | 97 | 98 | 99 | 237 |  |  |  |  |  |  |  |  |  | Activity [29]: 143%; Activity [16]: 281%; Activity (MSC [18]): Dose-dependent effect; Activity [13]: Non-toxic; fold change (FC) [30]: 3.17
O=C(O[C@@H]1Cc2c(O)cc(O)cc2O[C@@H]1c1cc(O)c(O)c(O)c1)c1cc(O)c(O)c(O)c1 [EPIGALOCATECHIN GALLATE] | inactive |  |  |  |  |  |  |  |  |  |  | 101 | 98 | 90 | 93 | 91 | 89 | 101 | 101 | 102 | Activity (MSC [31]): inactive; fold change (FC) [17]: 0.43; Activity [2]: 84%; fold change (FC) [3]: 0.75
O=c1c(O)c(-c2cc(O)c(O)c(O)c2)oc2cc(O)cc(O)c12 [MYRICETIN] | inactive |  |  |  |  |  |  |  |  |  |  | 100 | 94 | 101 | 97 | 97 | 101 | 97 | 98 | 98 | Activity [17]: Toxic; fold change (FC) [2]: 0.74; fold change (FC) [3]: 0.62
COc1ccc([C@@H]2CC(=O)c3c(O)cc(O)cc3O2)cc1O [HESPERETIN] | inactive |  |  |  |  |  |  |  |  |  |  | 102 | 95 | 96 | 98 | 102 | 103 | 97 | 99 | 98 | Activity (MSC [31]): inactive; fold change (FC) [16]: 1.72; Activity [28]: Toxic
